Tests used:
Type in all cases: functional, organism-based
Homo sapiens [1] = species: Homo sapiens; assay: Inhibition of U-46,619 induced human platelet aggregation
Summary of the method: (§1)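 Human platelet-rich plasma from drug-free volunteers (no medication ≥10 days). Compounds prepared fresh in N2-deoxygenated 10 mM sodium phosphate/0.9% NaCl pH 7.4 (one in DMSO, final 0.14%), added 1 min before inducer: ADP 1–5 μM, AA 0.2–1 mM or U46619 0.3–0.5 μM. Turbidometric aggregometry; IC50 from light-transmittance amplitude at 6 min (ADP, secondary wave) or 4 min (AA, U46619); mean ± SEM over donors.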

Homo sapiens [2] = species: Homo sapiens; assay: Inhibition of U-46,619 induced serotonin secretion
Summary of the method: (§2)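 Platelets in human platelet-rich plasma prelabeled with [14C]serotonin; dense-granule secretion read as released radioactivity. Compounds in deoxygenated 10 mM sodium phosphate/0.9% NaCl pH 7.4, given 1 min before ADP (1–5 μM), AA (0.2–1 mM) or U46619 (0.3–0.5 μM). Top drug levels 4000–5000 μM; mean ± SEM across donors.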

Homo sapiens [3] = species: Homo sapiens; assay: Inhibition of adenosine diphosphate (ADP) induced human platelet aggregation; summary of the method: as §1
Homo sapiens [4] = species: Homo sapiens; assay: Inhibition of adenosine diphosphate (ADP) induced serotonin secretion; summary of the method: as §2
Homo sapiens [5] = species: Homo sapiens; assay: Inhibition of arachidonic acid (AA) induced human platelet aggregation; summary of the method: as §1
Homo sapiens [6] = species: Homo sapiens; assay: Inhibition of arachidonic acid (AA) induced serotonin secretion; summary of the method: as §2
Homo sapiens [7] = species: Homo sapiens; assay: Inhibition of U-46,619 induced serotonin secretion; c=No response; summary of the method: as §2

Structure (SMILES)	IC50 (Homo sapiens [1]) [mM]	IC50 (Homo sapiens [2]) [mM]	IC50 (Homo sapiens [3]) [µM]	IC50 (Homo sapiens [4]) [µM]	IC50 (Homo sapiens [5]) [mM]	IC50 (Homo sapiens [6]) [mM]	IC50 (Homo sapiens [7])
O=c1c(O)c(O)oc2ccc(O)cc12	> 4	> 4	1420	1520	3.51	3.41	–
O=C1C(O)=C(O)OC1c1ccc(Cl)cc1 (configuration not stated)	> 4	> 4	1090	1210	> 4	> 4	–
O=C1C(O)=C(O)OC12CCCC2	> 4	> 4	> 4000	> 4000	> 4	> 4	–
O=C1C(O)=C(O)OC12CCCCC2	> 4	> 4	> 3300	> 3000	> 4	> 4	–
O=c1c(O)c(O)oc2cc3c(cc12)OCO3	1.11	0.744	426	389	3.98	1.55	–
O=C1C(O)=C(O)OC2CCCCC12 (configuration not stated)	> 4	> 4	447	406	> 4	> 4	–
O=c1c(O)c(O)oc2ccccc12	3.41	3.98	531	472	0.561	0.925	–
O=c1c(O)c(O)oc2ccc(-c3ccccc3)cc12	0.422	0.345	522	450	0.253	0.407	–
CC(C)(C)c1cc2oc(O)c(O)c(=O)c2cc1O	> 4	> 4	1640	2180	> 4	> 4	–
O=c1c(O)c(O)oc2ccc(Cl)cc12	1.4	–	498	513	0.78	1.13	–
O=C1C(O)=C(O)OC2CCCC[C@H]12 (some centres not stated)	3.09	–	481	492	> 4	> 4	Not Active
CC(=O)Oc1ccccc1C(=O)O [ASPIRIN]	–	–	59	50	0.089	0.095	–
CC(C)(Oc1ccc(Cl)cc1)C(=O)O [CLOFIBRIC ACID]	> 4	3.08	–	–	> 3.2	> 3.5	–
COc1ccc2c(c1)c(CC(=O)O)c(C)n2C(=O)c1ccc(Cl)cc1 [INDOMETHACIN]	–	–	0.8	0.7	0.001	0.001	–
